# Experimental data of several laboratories.
# Lines come from different studies, so protocols differ.
# NPY1R: Neuropeptide Y receptor type 1 (NPY1R, Homo sapiens, UniProt P25929)
# BRAF V600E: Serine/threonine-protein kinase B-raf (BRAF, Homo sapiens, UniProt P15056, V600E)
# Blk: Tyrosine-protein kinase Blk (Blk, Mus musculus, UniProt P16277)
# ADORA3: Adenosine receptor A3 (ADORA3, Homo sapiens, UniProt P0DMS8)
# DRD2: D(2) dopamine receptor (DRD2, Homo sapiens, UniProt P14416)
Compound,target,assay,setting,inhibition
COc1cc2c(cc1OC)-c1nnnn1CCC2,"Protein mono-ADP-ribosyltransferase PARP16 (PARP16, Homo sapiens, UniProt Q8N5Y8)","enzyme activity, inhibitor",10 µM,83%
O=C(c1ccc(Cl)cc1)N(Cc1ccccc1)C1CCCCC1,NPY1R,cell-free assay,10 µM,-13.6%
Cc1ccc(C(CS(=O)(=O)c2ccccc2)=NNc2nc(C)c(N=Nc3ccccc3)s2)cc1,BRAF V600E,"enzyme activity, inhibitor, ATP luminescence",10 µM,85%
CNCc1ccc(-c2cc(-c3nc(-c4ccc(S(=O)(=O)C(C)C)cc4)cnc3N)on2)cc1,Blk,"enzyme activity, inhibitor",0.4 µM,2%
CC(=O)c1nn(CC(=O)N2C[C@H](F)C[C@H]2C(=O)Nc2cccc(Br)n2)c2ccc(-c3cnc(C)nc3)cc12,"Neutrophil elastase (ELANE, Homo sapiens, UniProt P08246)","enzyme activity, inhibitor",10 µM,0.7%
Cc1ccc(Nc2nccc(N(C)c3ccc4c(C)n(C)nc4c3)n2)cc1S(N)(=O)=O,Blk,"enzyme activity, inhibitor",10 µM,73%
O=C1N=C(N2CCCCN2)S/C1=C\c1ccc(F)cc1O,NPY1R,"ligand displacement, radioligand",10 µM,< 10%
CC(C)N1CCCn2c1nc1c2c(=O)n(C)c(=O)n1C,ADORA3,"ligand displacement, radioligand","10 µM, cell membranes",8%
Cc1ccc(C(CS(=O)(=O)c2ccccc2)=NNc2nc(-c3ccc(OCCCCOc4ccc(-c5csc(NN=C(CS(=O)(=O)c6ccccc6)c6ccc(C)cc6)n5)cc4)cc3)cs2)cc1,BRAF V600E,"enzyme activity, inhibitor, ATP luminescence",10 µM,91%
CC(=O)N[C@H]1CSSC[C@@H](C(=O)N[C@H](Cc2c[nH]c3ccccc23)C(N)=O)NC(=O)[C@H](Cc2ccccc2)NC(=O)[C@H](CCCNC(=N)N)NC1=O,"Melanocortin receptor 3 (MC3R, Homo sapiens, UniProt P41968)","ligand displacement, radioligand","10 µM, 40 min",59%
CCOc1ccc(N2C(=O)CC(NCCc3ccccc3Cl)C2=O)cc1 (centres unmarked),DRD2,"enzyme activity, inhibitor",10 µM,42.5%
Cc1ccc(N=Nc2sc(NN=C(CS(=O)(=O)c3ccccc3)c3ccc(C)cc3)nc2C)cc1,BRAF V600E,"enzyme activity, inhibitor, ATP luminescence",0.1 µM,48%
CN(C)C(=O)N[C@H]1CC[C@H](CCN2CCN(c3cccc(Cl)c3Cl)CC2)CC1,DRD2,cell-free assay,10 µM,101%
Cc1ccc(C(CS(=O)(=O)c2ccccc2)=NNC(N)=S)cc1,BRAF V600E,"enzyme activity, inhibitor, ATP luminescence",0.1 µM,46%
CC(=O)Nc1ccc(N2C(=O)CC(NCCc3ccccc3)C2=O)cc1 (centres unmarked),DRD2,"enzyme activity, inhibitor",10 µM,37.8%
Cc1ccc(C(CS(=O)(=O)c2ccccc2)=NNc2nc(C)c(N=Nc3cccc(C)c3)s2)cc1,BRAF V600E,"enzyme activity, inhibitor, ATP luminescence",0.1 µM,63%
COc1cc(NC(C)=O)c(Cl)cc1C(=O)Nc1nccs1,"Type-1 angiotensin II receptor (AGTR1, Homo sapiens, UniProt P30556)",cell-free assay,10 µM,4.8%
Cc1ccc(C(CS(=O)(=O)c2ccccc2)=NNC2=NC(=O)C(=NNc3ccc([N+](=O)[O-])cc3)S2)cc1,BRAF V600E,"enzyme activity, inhibitor, ATP luminescence",0.1 µM,49%
OC(CNCc1cccc(Oc2nnnn2-c2ccccc2)c1)c1ccccc1 (centres unmarked),DRD2,"enzyme activity, inhibitor",10 µM,35.6%
CC(C)CN1CCCn2c1nc1c2c(=O)n(C)c(=O)n1C,ADORA3,"ligand displacement, radioligand","10 µM, cell membranes",18%
CN(C)C1CCN(CC#Cc2nn(C3CCCC3)c3nc(NCc4ccccc4)ncc23)C1 (centres unmarked),"Mitogen-activated protein kinase 8 (MAPK8, Homo sapiens, UniProt P45983)","enzyme activity, inhibitor, FRET",10 µM,8%
CCCCN1CCCn2c1nc1c2c(=O)n(C)c(=O)n1C,ADORA3,"ligand displacement, radioligand","10 µM, cell membranes",12%
CCN(CC)CCNC(=O)c1c(C)[nH]c(/C=C2\C(=O)Nc3ccc(F)cc32)c1C,Blk,"enzyme activity, inhibitor",0.3 µM,36%
